The values below come from ChEMBL document CHEMBL1122175, “Pentasubstituted quercetin analogues as selective inhibitors of particulate 3':5'-cyclic-AMP phosphodiesterase from rat brain” (J Med Chem, 1982).

Molecules are shown by their SMILES.

Assay [1] concerns the target T1, cGMP-dependent 3',5'-cyclic phosphodiesterase (Rattus norvegicus, UniProt Q01062).
T1 sequence (Q01062 whole entry): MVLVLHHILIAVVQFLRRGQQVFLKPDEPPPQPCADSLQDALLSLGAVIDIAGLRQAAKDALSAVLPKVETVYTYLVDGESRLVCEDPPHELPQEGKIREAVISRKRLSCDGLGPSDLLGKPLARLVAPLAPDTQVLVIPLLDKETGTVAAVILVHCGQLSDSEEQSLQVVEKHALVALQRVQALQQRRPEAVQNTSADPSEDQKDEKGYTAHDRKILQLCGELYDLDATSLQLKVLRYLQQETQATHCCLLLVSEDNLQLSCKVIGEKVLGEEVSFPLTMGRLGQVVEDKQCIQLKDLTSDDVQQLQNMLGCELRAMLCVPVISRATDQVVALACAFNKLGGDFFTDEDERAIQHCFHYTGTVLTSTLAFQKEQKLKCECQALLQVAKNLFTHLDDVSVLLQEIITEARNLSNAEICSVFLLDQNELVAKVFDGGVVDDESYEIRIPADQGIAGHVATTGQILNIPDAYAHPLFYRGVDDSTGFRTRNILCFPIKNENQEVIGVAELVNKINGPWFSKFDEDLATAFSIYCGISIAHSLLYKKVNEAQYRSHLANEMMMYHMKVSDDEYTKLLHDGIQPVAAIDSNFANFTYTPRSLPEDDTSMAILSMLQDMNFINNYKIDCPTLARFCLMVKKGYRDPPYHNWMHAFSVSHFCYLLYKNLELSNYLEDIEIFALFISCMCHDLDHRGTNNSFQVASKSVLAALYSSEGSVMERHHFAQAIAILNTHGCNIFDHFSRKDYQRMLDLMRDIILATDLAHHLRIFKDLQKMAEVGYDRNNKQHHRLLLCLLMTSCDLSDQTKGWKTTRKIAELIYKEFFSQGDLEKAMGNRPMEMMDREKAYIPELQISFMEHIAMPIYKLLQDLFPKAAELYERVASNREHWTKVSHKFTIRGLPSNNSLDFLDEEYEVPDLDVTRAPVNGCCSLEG
Kind of assay: Inhibition of rat brain particulate cGMP phosphodiesterase (Inactive). The gist of the method: (§1)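 The particulate enzyme was the washed high-speed pellet, rehomogenized in sucrose buffer, then resuspended and dialyzed overnight in 20 mM Tris-HCl pH 7.5, 1 mM MgCl2, 0.1 mM DTT, and stored at -20 °C. Hydrolysis of 0.25 µM cAMP or cGMP was assayed at 30 °C in triplicate.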

Assay [2] can be described thus: Inhibition of rat brain cytosolic cAMP phosphodiesterase (Inactive). A digest of the protocol: (§2)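 Rat brains without cerebellum were homogenized in 0.32 M sucrose, 5 mM Tris-HCl pH 7.5, 1 mM MgCl2, 0.1 mM DTT. After a 1000g spin and a high-speed spin, the supernatant was dialyzed overnight against 20 mM Tris-HCl pH 7.5, 1 mM MgCl2, 0.1 mM DTT. Assay used 0.25 µM cAMP or cGMP in triplicate at 30 °C.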

Assay [3] is described as follows: Inhibition of rat brain particulate cAMP phosphodiesterase (Inactive). A digest of the protocol:
as §1

Assay [4] is described as follows: Inhibition of rat brain cytosolic cAMP phosphodiesterase. The following applies: read-out: I 50. A digest of the protocol:
as §2

A further assay addresses Phosphodiesterase 1 (Rattus norvegicus, UniProt Q63421+Q9EPR9+Q01066). Kind of assay: Inhibition of rat brain cytosolic cGMP phosphodiesterase. The gist of the method:
as §2

Assay [5] concerns the target T1, cGMP-dependent 3',5'-cyclic phosphodiesterase. Kind of assay: Inhibition of rat brain particulate cGMP phosphodiesterase. The gist of the method: as §1
The species entered for assay [6] is Rattus norvegicus. Kind of assay: Relative inhibition of cAMP and cGMP hydrolysis by cytosolic phosphodiesterase.
Assay [7] is described as follows: Inhibition of rat brain particulate cAMP phosphodiesterase. The following applies: read-out: I 50.
For assay [8], the species on record is Rattus norvegicus. Briefly: Relative inhibition of cAMP and cGMP hydrolysis by particulate phosphodiesterase.
Assay [9] in a line: Inhibition of rat brain particulate cAMP phosphodiesterase. The following applies: read-out: I50. The gist of the method: as §1
Assay [10] in a line: Inhibition of rat brain particulate cAMP phosphodiesterase (inactive). The gist of the method:
as §1

The target in assay [11] is T1, cGMP-dependent 3',5'-cyclic phosphodiesterase. Kind of assay: Inhibition of rat brain particulate cGMP phosphodiesterase (inactive). A digest of the protocol: as §1
Assay [12] can be described thus: Inhibition of rat brain cytosolic cAMP phosphodiesterase (inactive). A digest of the protocol: as §2

As for `CCOC(=O)COc1c(-c2ccc(OCC)c(OCC)c2)oc2cc(OCC)cc(OCC)c2c1=O`, the “I 50” value in [1], in assay [2] and in assay [3] was “Not Active” each time.
Consider `CCOC(=O)COc1cc(OCC(=O)OCC)c2c(=O)c(OCC(=O)OCC)c(-c3ccc(OCC(=O)OCC)c(OCC(=O)OCC)c3)oc2c1`, for which the “I 50” value in assay [1], in assay [2] and in assay [3] was “Not Active” each time.
Take `O=c1c(OCCBr)c(-c2ccc(OCCBr)c(OCCBr)c2)oc2cc(OCCBr)cc(OCCBr)c12`: the values for the IC50 in assay [4], in assay [5] (read-out: I 50) and in [7] were 500 µM, 24.5 µM and 18 µM, respectively. The same compound displayed an I 50 on Phosphodiesterase 1 of 10000 µM. For the same compound, the Ratio in the assay filed under Rattus norvegicus [6] was 0.05; in the assay listed under Rattus norvegicus [8] it was 0.73.
In the case of `CCOc1cc(OCCN(CC)CC)c2c(=O)c(OCC)c(-c3ccc(OCC)c(OCC)c3)oc2c1`, the IC50 in assay [4] came to 35 µM; in assay [5] (read-out: I50) it was 80 µM; in assay [9], 10 µM. This compound registered an I 50 on Phosphodiesterase 1 of 58 µM. Moreover, the Ratio stood at 0.6 in the assay filed under Rattus norvegicus [6] and 0.11 in the assay filed under Rattus norvegicus [8].
`CCCCOc1cc(CC2CNC(=O)N2)ccc1OC` (stereo not drawn) [RO-201724]: the IC50 in [4] came out at 1660 µM; in [5] (read-out: I 50), 10000 µM; in [7] it was 74.1 µM. The I 50 on Phosphodiesterase 1 was above 1000 µM. In addition, the Ratio in the assay listed under Rattus norvegicus [6] turned out to be 0.16; in the assay listed under Rattus norvegicus [8], 0.007.
Regarding `CCOc1cc(OCC)c2c(=O)c(OCC(=O)O)c(-c3ccc(OCC)c(OCC)c3)oc2c1`, the IC50 in assay [4] turned out to be 10 µM; in assay [5] (read-out: I 50) it was 71 µM; in assay [7] it was 22 µM. The “I 50” value on Phosphodiesterase 1 is above 1000 µM. The results for the Ratio in the assay listed under Rattus norvegicus [6] and in the assay listed under Rattus norvegicus [8] were below 0.01 and 0.31, respectively.
As for `CCOc1cc(OCC(=O)O)c2c(=O)c(OCC)c(-c3ccc(OCC)c(OCC)c3)oc2c1`, the IC50 turned out to be 20 µM in [4], 48 µM in [5] (read-out: I 50) and 16 µM in [7]. Moreover, the “I 50” value at Phosphodiesterase 1 was found to be 63 µM. For the same compound, the Ratio in the assay filed under Rattus norvegicus [6] and in the assay listed under Rattus norvegicus [8] was 0.32 in each case.
In the case of `O=C(O)COc1cc(OCC(=O)O)c2c(=O)c(OCC(=O)O)c(-c3ccc(OCC(=O)O)c(OCC(=O)O)c3)oc2c1`, the “I 50” value in [10], in assay [11] and in [12] was “Not Active” each time.
With `COc1cc(OC)c2c(=O)c(OC)c(-c3ccc(OC)c(OC)c3)oc2c1`, the IC50 in assay [4] was 6.3 µM; in [5] (read-out: I 50), 96 µM; in assay [7], 10.2 µM. In addition, the “I 50” value on Phosphodiesterase 1 was above 1000 µM. Besides, the Ratio in the assay filed under Rattus norvegicus [6] was below 0.008; in the assay listed under Rattus norvegicus [8] it was 0.1.
On to `CCOc1cc(OCC)c2c(=O)c(OCC)c(-c3ccc(OCC)c(OCC)c3)oc2c1`, for which the results for the IC50 in [4], in assay [5] (read-out: I 50) and in assay [7] were 70 µM, 350 µM and 7.7 µM, respectively. At Phosphodiesterase 1, this compound registered an I 50 above 10000 µM. For the same compound, the Ratio in the assay listed under Rattus norvegicus [6] is below 0.007; in the assay filed under Rattus norvegicus [8], 0.02.
Take `CCOc1cc(OCC)c2c(=O)c(O)c(-c3ccc(OCC)c(OCC)c3)oc2c1`: the “I 50” value in assay [1], in [2] and in assay [3] was “Not Active” in each case.
As for `CCCOc1cc(OCCC)c2c(=O)c(OCCC)c(-c3ccc(OCCC)c(OCCC)c3)oc2c1`, the “I 50” value in [1], in [2] and in [3] was “Not Active” in each case.
For `CCOC(=O)COc1cc(OCC)cc2oc(-c3ccc(OCC)c(OCC)c3)c(OCC)c(=O)c12`, the values for the IC50 in assay [4], in assay [5] (read-out: I 50) and in assay [7] were 80 µM, 700 µM and 8.3 µM, respectively. The “I 50” value at Phosphodiesterase 1 was above 1000 µM. Also, the Ratio is below 0.08 in the assay listed under Rattus norvegicus [6] and 0.01 in the assay listed under Rattus norvegicus [8].
Consider `CCC(=O)Oc1cc(OC(=O)CC)c2c(=O)c(OC(=O)CC)c(-c3ccc(OC(=O)CC)c(OC(=O)CC)c3)oc2c1`, for which the “I 50” value in assay [1] and in [2] was “Not Active” each time.
For the compound `CCOc1cc(OCC)c2c(=O)c(OCCN(CC)CC)c(-c3ccc(OCC)c(OCC)c3)oc2c1`, the figures for the IC50 in assay [4], in assay [5] (read-out: I50) and in [9] were 37 µM, 126 µM and 20 µM, respectively. The compound further had an I 50 on Phosphodiesterase 1 of 47 µM. Further, the Ratio in the assay listed under Rattus norvegicus [6] worked out at 0.79; in the assay listed under Rattus norvegicus [8], 0.16.
In the case of `CCCOc1ccccc1-c1nc2nn[nH]c2c(=O)[nH]1` [ZAPRINAST], in assay [5] (read-out: I50), the IC50 is 63.1 µM.
As to `CCOc1cc(OCC)c2c(=O)c(OCCO)c(-c3ccc(OCC)c(OCC)c3)oc2c1`, the “I 50” value in [1], in assay [2] and in [3] was “Not Active” each time.
Turning to `CCOc1cc(O)c2c(=O)c(OCC)c(-c3ccc(OCC)c(OCC)c3)oc2c1`, the “I 50” value in assay [1], in assay [2] and in [3] was “Not Active” in each case.
As for `CC(=O)Oc1cc(OC(C)=O)c2c(=O)c(OC(C)=O)c(-c3ccc(OC(C)=O)c(OC(C)=O)c3)oc2c1`, the IC50 was 355 µM in [4], 275 µM in [5] (read-out: I 50) and 126 µM in assay [7]. Also, the Ratio in the assay filed under Rattus norvegicus [8] is 0.46.
`O=c1c(O)c(-c2ccc(O)c(O)c2)oc2cc(O)cc(O)c12` [QUERCETIN]: the values for the IC50 in assay [4], in assay [5] (read-out: I 50) and in [7] were 87 µM, 81.3 µM and 20 µM, respectively. Moreover, the “I 50” value at Phosphodiesterase 1 worked out at 275 µM. Also, the Ratio in the assay filed under Rattus norvegicus [6] was 0.32; in the assay listed under Rattus norvegicus [8], 0.24.
In the case of `CCCOc1ccccc1-c1nc2[nH]nnc2c(=O)[nH]1` [ZAPRINAST], the IC50 in assay [4] came out at 66.1 µM; in assay [9], 74.1 µM. Also, the I 50 at Phosphodiesterase 1 was 93.3 µM. Besides, the Ratio was determined as 0.71 in the assay filed under Rattus norvegicus [6] and 1.17 in the assay listed under Rattus norvegicus [8].
As to `CCOc1cc(OCCBr)c2c(=O)c(OCC)c(-c3ccc(OCC)c(OCC)c3)oc2c1`, the IC50 amounted to 40 µM in assay [4], 96 µM in assay [5] (read-out: I 50) and 17 µM in [7]. The “I 50” value at Phosphodiesterase 1 is above 1000 µM. The values for the Ratio in the assay filed under Rattus norvegicus [6] and in the assay filed under Rattus norvegicus [8] were below 0.04 and 0.18, respectively.
For `O=c1c(OCCO)c(-c2ccc(OCCO)c(OCCO)c2)oc2cc(OCCO)cc(OCCO)c12`, the figures for the IC50 in [4], in assay [5] (read-out: I 50) and in assay [7] were 470 µM, 1300 µM and 69 µM, respectively. For the same compound, the “I 50” value on Phosphodiesterase 1 came out at 2800 µM. The Ratio in the assay filed under Rattus norvegicus [6] turned out to be 0.17; in the assay filed under Rattus norvegicus [8] it was 0.05.
As for `CCCC(=O)Oc1cc(OC(=O)CCC)c2c(=O)c(OC(=O)CCC)c(-c3ccc(OC(=O)CCC)c(OC(=O)CCC)c3)oc2c1`, the “I 50” value in [1], in assay [2] and in assay [3] was “Not Active” in each case.
